A word on the inhibition: it is the relative decrease from the control value, in per cent.

Calls of active or inactive are those of the source. The calls are words filed in the database; no cut-off is given here.

The record followed here is ChEMBL document CHEMBL4715754, “Slowing down fat digestion and absorption by an oxadiazolone inhibitor targeting selectively gastric lipolysis” (2016).

Test [1] has as its target T1, Gastric triacylglycerol lipase (Canis lupus familiaris) (UniProt P80035).
T1 sequence (whole entry): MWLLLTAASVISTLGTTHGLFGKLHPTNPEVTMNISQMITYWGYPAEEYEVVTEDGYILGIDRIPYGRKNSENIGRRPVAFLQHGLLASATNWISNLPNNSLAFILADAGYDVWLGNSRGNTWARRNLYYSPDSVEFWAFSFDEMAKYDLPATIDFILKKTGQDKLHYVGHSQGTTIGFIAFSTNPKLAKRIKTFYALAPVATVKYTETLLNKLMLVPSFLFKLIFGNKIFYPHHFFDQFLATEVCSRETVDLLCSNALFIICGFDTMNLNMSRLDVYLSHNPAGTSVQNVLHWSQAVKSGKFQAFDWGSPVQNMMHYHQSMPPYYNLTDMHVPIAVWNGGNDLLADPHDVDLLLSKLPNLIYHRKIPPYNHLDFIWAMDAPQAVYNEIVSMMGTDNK
The experiment in a line: Inhibition of recombinant dog gastric lipase at 20:1 molar excess compound concentration preincubated for 30 mins at 25 degreeC relative to control.

Test [2] deals with T1, Gastric triacylglycerol lipase (Canis lupus familiaris). The test is described as follows: Inhibition of recombinant dog gastric lipase at 4:1 molar excess compound concentration preincubated for 30 mins at 25 degreeC relative to control.
The target is the same in test [3]. The test is described as follows: Inhibition of recombinant dog gastric lipase preincubated for 30 mins at 25 degreeC.
In test [4] the target is T2, Pancreatic lipase-related protein 2 (Cavia porcellus) (UniProt P81139).
T2 sequence (whole entry): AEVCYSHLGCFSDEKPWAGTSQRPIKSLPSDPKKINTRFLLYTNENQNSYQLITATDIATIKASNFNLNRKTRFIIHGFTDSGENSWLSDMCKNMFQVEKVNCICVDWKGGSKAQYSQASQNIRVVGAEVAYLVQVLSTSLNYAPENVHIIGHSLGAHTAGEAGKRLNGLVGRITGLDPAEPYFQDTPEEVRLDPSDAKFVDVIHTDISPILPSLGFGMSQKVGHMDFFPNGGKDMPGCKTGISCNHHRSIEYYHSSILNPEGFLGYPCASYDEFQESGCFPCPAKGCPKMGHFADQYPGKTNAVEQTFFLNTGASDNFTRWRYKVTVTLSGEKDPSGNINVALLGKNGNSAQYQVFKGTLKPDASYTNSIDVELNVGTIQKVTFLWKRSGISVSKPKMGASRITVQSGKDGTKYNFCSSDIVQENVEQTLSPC
The test is described as follows: Inhibition of recombinant guinea pig PL-RP2 expressed in Aspergillus oryzae at 4:1 molar excess compound concentration preincubated for 30 mins at 25 degreeC relative to control.

The target of test [5] is T2, Pancreatic lipase-related protein 2 (Cavia porcellus). The experiment in a line: Inhibition of recombinant guinea pig PL-RP2 expressed in Aspergillus oryzae at 20:1 molar excess compound concentration preincubated for 30 mins at 25 degreeC relative to control.
For test [6] the target is unchanged. The test is described as follows: Inhibition of recombinant guinea pig PL-RP2 expressed in Aspergillus oryzae preincubated for 30 mins at 25 degreeC.
Test [7] addresses T3, Pancreatic triacylglycerol lipase (Sus scrofa) (UniProt P00591).
T3 sequence (whole entry): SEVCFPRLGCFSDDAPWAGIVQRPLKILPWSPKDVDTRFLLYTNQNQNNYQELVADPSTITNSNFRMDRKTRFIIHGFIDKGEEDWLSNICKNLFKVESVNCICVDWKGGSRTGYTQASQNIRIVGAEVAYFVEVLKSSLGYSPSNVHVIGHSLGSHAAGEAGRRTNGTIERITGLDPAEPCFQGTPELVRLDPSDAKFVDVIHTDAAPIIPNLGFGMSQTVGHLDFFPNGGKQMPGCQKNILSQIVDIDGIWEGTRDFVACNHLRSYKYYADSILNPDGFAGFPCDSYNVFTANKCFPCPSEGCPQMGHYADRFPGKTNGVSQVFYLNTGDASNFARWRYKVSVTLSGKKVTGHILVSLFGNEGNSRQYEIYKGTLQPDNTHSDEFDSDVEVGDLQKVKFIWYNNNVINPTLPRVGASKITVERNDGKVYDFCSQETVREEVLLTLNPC
The test is described as follows: Inhibition of porcine pancreatic lipase at 400:1 molar excess compound concentration preincubated for 30 mins at 25 degreeC relative to control. The essentials: (§1)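 Pancreatic lipase from human pancreatic juice (54 µg/mL HPL stock) or porcine pancreatic extract (32 µg/mL PPL stock) was held in 10 mM MES pH 7.0, 150 mM NaCl. It was pre-incubated with inhibitor from DMSO stock for 30 min at 25 °C with 4 mM NaTDC at varied molar excess. Residual activity was read by pH-stat on tributyrin at 37 °C, pH 8.0, with 2 mM CaCl₂ and 4 mM NaTDC. x_I50 was taken from residual activity; DMSO-only controls were run.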

Test [8] addresses T3, Pancreatic triacylglycerol lipase (Sus scrofa). The experiment in a line: Inhibition of porcine pancreatic lipase preincubated for 30 mins at 25 degreeC. The procedure, abridged: as §1
Test [9] deals with T4, Pancreatic triacylglycerol lipase (Homo sapiens) (UniProt P16233).
T4 sequence (whole entry): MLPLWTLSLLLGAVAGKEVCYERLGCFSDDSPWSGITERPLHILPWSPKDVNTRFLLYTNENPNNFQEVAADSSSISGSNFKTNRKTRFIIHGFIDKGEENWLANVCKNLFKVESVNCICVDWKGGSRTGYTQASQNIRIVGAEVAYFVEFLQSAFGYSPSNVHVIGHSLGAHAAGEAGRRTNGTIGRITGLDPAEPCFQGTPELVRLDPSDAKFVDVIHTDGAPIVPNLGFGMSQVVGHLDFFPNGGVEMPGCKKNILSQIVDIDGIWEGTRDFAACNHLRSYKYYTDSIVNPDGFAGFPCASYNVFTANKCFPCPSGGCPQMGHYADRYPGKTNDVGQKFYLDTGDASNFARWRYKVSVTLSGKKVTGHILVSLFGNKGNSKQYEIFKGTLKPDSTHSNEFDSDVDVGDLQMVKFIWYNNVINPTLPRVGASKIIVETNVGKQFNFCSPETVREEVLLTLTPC
The test is described as follows: Inhibition of human pancreatic lipase at 400:1 molar excess compound concentration preincubated for 30 mins at 25 degreeC relative to control. The procedure, abridged: as §1

Test [10] concerns the target T4, Pancreatic triacylglycerol lipase (Homo sapiens). The experiment in a line: Inhibition of human pancreatic lipase preincubated for 30 mins at 25 degreeC. The essentials:
as §1

Test [11] addresses T3, Pancreatic triacylglycerol lipase (Sus scrofa). The test is described as follows: Inhibition of porcine pancreatic lipase at 400:1 molar excess compound concentration preincubated for 120 mins at 25 degreeC.
Test [12] has as its target T4, Pancreatic triacylglycerol lipase (Homo sapiens). The experiment in a line: Inhibition of human pancreatic lipase at 400:1 molar excess compound concentration preincubated for 120 mins at 25 degreeC.

With `CCCCC(CC)COc1nn(-c2cccc(Oc3ccccc3)c2)c(=O)o1` (stereo not drawn), the inhibition in test [1] is 27.6%; in test [2], 21.6%; in test [4], 47.9%; in test [5] it was 54.8%; in test [7], 18.9%; in test [9], 22.4%. Also, the XI50 in test [3] is above 100 molar excess; in [6], 2.8 molar excess; in [8] it was above 400 molar excess; in test [10] it was above 400 molar excess.

Turning to `CCCCOc1nn(-c2cccc(Oc3ccccc3)c2)c(=O)o1`, the inhibition in [1] is 77.5%; in test [2], 41.5%; in [4], 42.4%; in [5] it was 43.8%; in test [7], 19.7%; in [9] it was 19.1%. Further, the XI50 in test [3] is 5.33 molar excess; in [6] it was above 40 molar excess; in test [8] it was above 400 molar excess; in test [10], above 400 molar excess.

Consider `CCOc1nn(-c2cccc(Oc3ccccc3)c2)c(=O)o1`, for which the inhibition in [1] was determined as 83%; in test [2] it was 33.6%; in test [4] it was 27.4%; in [5] it was 27.7%; in test [7], 19%; in [9], 18.8%. Also, the XI50 in [3] was 6.08 molar excess; in [6] it was above 40 molar excess; in [8], above 400 molar excess; in [10], above 400 molar excess.

`COc1nn(-c2ccccc2)c(=O)o1`: the inhibition in [7] worked out at 90.6%; in test [9], 25.6%. The compound further displayed an XI50 in test [10] above 400 molar excess.

On to `CC(C)COc1nn(-c2cccc(Oc3ccccc3)c2)c(=O)o1`, for which the inhibition is 69.6% in test [1]; 35.2% in test [2]; 73.6% in [4]; 76% in [5]; 20.6% in [7]; 21.2% in test [9]. The XI50 in test [3] was 5.51 molar excess; in test [6] it was 0.52 molar excess; in test [8], above 400 molar excess; in test [10] it was above 400 molar excess.

For `CCCCCCOc1nn(-c2cccc(Oc3ccccc3)c2)c(=O)o1`, the inhibition in test [1] was determined as 65.9%; in test [2], 43.5%; in test [4], 90.7%; in test [5] it was 91.3%; in [7], 27.2%; in [9] it was 17.1%. The XI50 in [3] is 4.92 molar excess; in test [6] it was 1.09 molar excess; in [8], above 400 molar excess; in [10], above 400 molar excess.

Consider `CCCCCCCCCCOc1nn(-c2cccc(Oc3ccccc3)c2)c(=O)o1`, for which the inhibition in test [1] came to 37.7%; in test [2], 14.6%; in [4], 56.4%; in test [5] it was 57.4%; in test [7] it was 32.5%; in test [9] it was 20.1%. Moreover, the XI50 in [3] is above 100 molar excess; in test [6], 2.72 molar excess; in [8], above 400 molar excess; in test [10], above 400 molar excess.

Take `COc1nn(-c2ccc(Oc3ccccc3)cc2)c(=O)o1`: in test [8], the XI50 is above 400 molar excess. The inhibition in [9] stood at 4%.

`COc1nn(-c2cccc(Oc3ccccc3)c2)c(=O)o1`: in test [9], the inhibition was 49.1%. Moreover, the inhibition entry in test [11] and in test [12] was “inactive” each time.

Regarding `CCCCCCCCOc1nn(-c2cccc(Oc3ccccc3)c2)c(=O)o1`, the inhibition in test [1] stood at 70.5%; in [2] it was 53.9%; in [4], 62.3%; in test [5] it was 63%; in [7] it was 19.9%; in [9], 25.7%. Besides, the XI50 in test [3] was 3.99 molar excess; in test [6] it was 1.47 molar excess; in test [8], above 400 molar excess; in [10] it was above 400 molar excess.

Turning to `COCCOc1nn(-c2cccc(Oc3ccccc3)c2)c(=O)o1`, the inhibition turned out to be 69.1% in [1]; 18.1% in [2]; 60.3% in [4]; 67.8% in test [5]; 15.5% in [7]; 20% in [9]. In addition, the XI50 in test [3] is 11.8 molar excess; in test [6], 1.7 molar excess; in test [8], above 400 molar excess; in test [10], above 400 molar excess.

As for `CCCCCCCCCCCCOc1nn(-c2cccc(Oc3ccccc3)c2)c(=O)o1`, the inhibition is 68.2% in test [1]; 44.1% in [2]; 53.1% in [4]; 54.4% in [5]; 27.9% in test [7]; 29.1% in [9]. For the same compound, the XI50 was 4.57 molar excess in test [3], 1.17 molar excess in test [6], above 400 molar excess in [8] and above 400 molar excess in test [10].
